Measured values: ChEMBL document CHEMBL1143482, “Insecticidal anthranilic diamides: a new class of potent ryanodine receptor activators” (2005)
Converted amounts (≈) assume the structure as drawn.

Columns and labels:
Assay type in all cases: functional
[1] = system: Heliothis virescens; test: Lethal concentration required for 50% mortality in Tobacco budworm
How it was run: (§1)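 Larvae exposed to multiple test rates, 16 insects per rate. Mortality scored 96 h post-infestation as percent control = (dead/total) × 100. LC50 in ppm, with confidence intervals, from Probit analysis with maximum quasi-likelihood curve fitting.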

[2] = system: Spodoptera frugiperda; test: Lethal concentration required for 50% mortality in Fall armyworm; how it was run: as §1
[3] = system: Periplaneta americana; test: Ability to release internal calcium stores mediated by ryanodine receptor without activation of voltage-gated calcium channel of cockroach in CMT assay
How it was run: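 Embryonic Periplaneta americana neurons cultured 7–14 days on glass coverslips, loaded 30 min with Fura-2 AM (2 µM) plus 0.02% pluronic acid in saline (mM: NaCl 190, KCl 3.1, CaCl2 9.0, Tris 10.0, pH 7.2). Ratio imaging, 340/380 nm excitation, 510 nm emission, under perfusion. Caffeine 20 mM given first; only caffeine-responsive cells analysed. Test compounds applied 3 min at multiple rates (n ≥ 11).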

Structure (SMILES) | LC50 [1] | LC50 [2] | CMT [3]
COC(=O)N(C(=O)N1CO[C@@]2(C(=O)OC)Cc3cc(Cl)ccc3C2=N1)c1ccc(OC(F)(F)F)cc1 [INDOXACARB] | 1.5 µg/mL (≈ 2.84 µM) | 0.5 µg/mL (≈ 0.947 µM) | 
Cc1cc(C(F)(F)F)ccc1C(=O)Nc1ccccc1C(=O)NC(C)C | > 500 µg/mL | 27.3 µg/mL (≈ 74.9 µM) | 39.3 µM
Cc1cccc(C(=O)NC(C)C)c1NC(=O)c1cc(C(F)(F)F)nn1-c1cccc(Cl)c1 | > 500 µg/mL | > 500 µg/mL | 
Cc1cccc(C(=O)NC(C)C)c1NC(=O)c1cc(C(F)(F)F)nn1-c1ccccc1Cl | 3.4 µg/mL (≈ 7.31 µM) | 0.05 µg/mL (≈ 0.108 µM) | 0.2 µM
Cc1cccc(C(=O)NC(C)C)c1NC(=O)c1cc(C(F)(F)F)nn1-c1ncccc1Cl | 0.4 µg/mL (≈ 0.859 µM) | 0.1 µg/mL (≈ 0.215 µM) | 0.3 µM
Cc1cccc(C(=O)NC(C)C)c1NC(=O)c1ccc(C(F)(F)F)nc1C | 327 µg/mL (≈ 862 µM) | 20.7 µg/mL (≈ 54.6 µM) | 
CCn1nc(C(F)(F)F)cc1C(=O)Nc1c(C)cccc1C(=O)NC(C)C | 158 µg/mL (≈ 413 µM) | 34.8 µg/mL (≈ 91 µM) | 
Cc1cccc(C(=O)NC(C)C)c1NC(=O)c1cc(C(F)(F)F)nn1C(C)C | 36.4 µg/mL (≈ 91.8 µM) | 11.1 µg/mL (≈ 28 µM) | 
Cc1cccc(C(=O)NC(C)C)c1NC(=O)c1cc(C(F)(F)F)nn1-c1ccccc1 | 354 µg/mL (≈ 822 µM) | 26 µg/mL (≈ 60.4 µM) | 
Cc1cccc(C(=O)NC(C)C)c1NC(=O)c1cc(C(F)(F)F)nn1-c1ccc(Cl)cc1 | > 500 µg/mL | > 500 µg/mL | 
Cc1cccc(C(=O)NC(C)C)c1NC(=O)c1cnc(C(F)(F)F)nc1C(C)C | 42.3 µg/mL (≈ 104 µM) | 9.8 µg/mL (≈ 24 µM) | 26.6 µM
Cc1cccc(C(=O)NC(C)C)c1NC(=O)c1cnc(C(F)(F)F)nc1C | 102 µg/mL (≈ 269 µM) | 11.6 µg/mL (≈ 30.5 µM) | 
Cc1cccc(C(=O)NC(C)C)c1NC(=O)c1cc(C(F)(F)F)nn1C | 130 µg/mL (≈ 353 µM) | 29.6 µg/mL (≈ 80.4 µM) | 120 µM
Cc1cccc(C(=O)NC(C)C)c1NC(=O)c1ccc(C(F)(F)F)nc1C(C)C | 55.5 µg/mL (≈ 136 µM) | 9.6 µg/mL (≈ 23.6 µM) | 
Cc1cc(C(F)(F)F)ccc1C(=O)Nc1c(C)cccc1C(=O)NC(C)C | 256 µg/mL (≈ 675 µM) | 20.7 µg/mL (≈ 54.7 µM) | 
CCc1nc(C(F)(F)F)ccc1C(=O)Nc1c(C)cccc1C(=O)NC(C)C | 77.5 µg/mL (≈ 197 µM) | 9.7 µg/mL (≈ 24.7 µM) | 20.6 µM
CNC(=O)c1cccc(C)c1NC(=O)c1ccc(C(F)(F)F)cc1C | > 500 µg/mL | 60.1 µg/mL (≈ 172 µM) | 
CCNC(=O)c1cccc(C)c1NC(=O)c1ccc(C(F)(F)F)cc1C | > 500 µg/mL | 32.8 µg/mL (≈ 90 µM) | 
Cc1cc(C(F)(F)F)ccc1C(=O)Nc1cccc(C)c1C(=O)NC(C)C | > 500 µg/mL | 77 µg/mL (≈ 203 µM) | 
Cc1cc(Cl)cc(C(=O)NC(C)C)c1NC(=O)c1cc(C(F)(F)F)nn1-c1ncccc1Cl | 0.02 µg/mL (≈ 0.04 µM) |  | 0.1 µM
Cc1cccc(C(=O)NC(C)C)c1NC(=O)c1ccc(C(F)(F)F)cc1 | > 500 µg/mL | 16.9 µg/mL (≈ 46.4 µM) | 
CCc1nc(C(F)(F)F)ncc1C(=O)Nc1c(C)cccc1C(=O)NC(C)C | 41 µg/mL (≈ 104 µM) | 9 µg/mL (≈ 22.8 µM) | 
CC(C)NC(=O)c1cccc(Cl)c1NC(=O)c1cc(C(F)(F)F)nn1-c1ccccc1Cl | 3 µg/mL (≈ 6.18 µM) | 0.1 µg/mL (≈ 0.206 µM) | 0.3 µM
CC1(C)C(C=C(Cl)Cl)C1C(=O)OC(C#N)c1cccc(Oc2ccccc2)c1 (stereo not drawn) [ALPHA-CYPERMETHRIN] | 13.5 µg/mL (≈ 32.4 µM) | 2.1 µg/mL (≈ 5.04 µM) | 
CC(C)NC(=O)c1cccc(Cl)c1NC(=O)c1cc(C(F)(F)F)nn1-c1ncccc1Cl | 0.4 µg/mL (≈ 0.823 µM) | 0.1 µg/mL (≈ 0.206 µM) | 
